Test [1] is described as follows: Antiproliferative activity against human A16-F10 cells after 48 hrs by MTT assay. It is filed as functional, cell-based. The note with it: A16-F10, 48 h. In a few lines: (§1)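 Cells were seeded at 7 × 10³ per well and, after 24 h, exposed while growing exponentially to a range of concentrations for 48 h. MTT (5 mg/mL stock in PBS) was added for 6 h, followed by 10% SDS in 0.01 N HCl for a further 4 h at 37 °C, then absorbance read at 570 nm. Survival was taken as % of untreated cells. IC50 came from 6-well replicates in at least two independent experiments.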

In test [2] the target is Epidermal growth factor receptor (Homo sapiens, UniProt P00533). The test is described as follows: Inhibition of EGFR expressed in baculovirus infected Sf9 cells assessed as inhibition of autophosphorylation preincubated for 10 mins measured after 1 hr by DELFIA/Time-Resolved Fluorometry.
Chain of Epidermal growth factor receptor (P00533 whole entry): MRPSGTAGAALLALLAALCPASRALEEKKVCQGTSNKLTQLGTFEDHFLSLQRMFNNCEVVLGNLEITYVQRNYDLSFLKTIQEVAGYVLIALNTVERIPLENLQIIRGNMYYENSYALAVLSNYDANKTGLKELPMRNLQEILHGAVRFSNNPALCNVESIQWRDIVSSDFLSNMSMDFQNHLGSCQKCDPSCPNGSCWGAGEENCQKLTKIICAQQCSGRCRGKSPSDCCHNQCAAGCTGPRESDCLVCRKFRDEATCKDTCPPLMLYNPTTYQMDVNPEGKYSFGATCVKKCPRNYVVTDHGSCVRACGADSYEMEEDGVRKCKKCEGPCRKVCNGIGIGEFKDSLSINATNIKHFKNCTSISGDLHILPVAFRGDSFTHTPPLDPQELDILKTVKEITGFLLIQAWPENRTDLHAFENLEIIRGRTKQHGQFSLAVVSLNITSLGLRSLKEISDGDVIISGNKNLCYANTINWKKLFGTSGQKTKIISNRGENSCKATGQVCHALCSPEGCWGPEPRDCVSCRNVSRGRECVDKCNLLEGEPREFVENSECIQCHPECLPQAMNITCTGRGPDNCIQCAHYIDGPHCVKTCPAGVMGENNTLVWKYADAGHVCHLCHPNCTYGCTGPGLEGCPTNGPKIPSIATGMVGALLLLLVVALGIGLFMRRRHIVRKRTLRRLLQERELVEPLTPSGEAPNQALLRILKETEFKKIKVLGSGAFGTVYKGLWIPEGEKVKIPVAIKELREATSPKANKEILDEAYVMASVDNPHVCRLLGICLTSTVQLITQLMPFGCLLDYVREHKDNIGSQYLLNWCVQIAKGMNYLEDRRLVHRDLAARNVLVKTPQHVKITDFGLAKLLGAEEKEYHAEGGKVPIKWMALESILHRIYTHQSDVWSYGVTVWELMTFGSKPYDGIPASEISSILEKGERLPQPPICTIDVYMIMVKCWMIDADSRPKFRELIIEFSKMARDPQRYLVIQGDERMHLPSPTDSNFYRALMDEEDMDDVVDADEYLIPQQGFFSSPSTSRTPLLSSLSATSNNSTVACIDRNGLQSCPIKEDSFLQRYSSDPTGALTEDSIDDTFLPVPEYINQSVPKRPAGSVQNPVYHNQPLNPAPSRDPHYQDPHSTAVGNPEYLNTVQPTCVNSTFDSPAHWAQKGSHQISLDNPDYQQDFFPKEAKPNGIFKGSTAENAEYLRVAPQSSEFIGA
Test [3] has as its system HepG2. The test is described as follows: Antiproliferative activity against human HepG2 cells after 48 hrs by MTT assay. It is filed as functional, cell-based. The settings on record: HepG2, 48 h. The gist of the method: as §1
For orientation: Tetrazolium assays rely on reduction of a dye to a coloured formazan, in cell work by metabolically active cells.

For test [4], the system named is HepG2. The test is described as follows: Induction of apoptosis in human HepG2 cells after 3 days using annexin-V/PI double staining by flow cytometry. It is filed as functional, cell-based. (A flow cytometer gives signals particle by particle.)
The test system of test [5] is HepG2. Kind of test: Induction of apoptosis in human HepG2 cells assessed as apoptotic cells at 1 uM after 3 days using annexin-V/PI double staining by flow cytometry (reference value: 0.98%). It is filed as functional.
In test [6] the test system is HepG2. Kind of test: Induction of apoptosis in human HepG2 cells assessed as apoptotic cells at 2 uM after 3 days using annexin-V/PI double staining by flow cytometry (reference value: 0.98%). It is filed as functional.

Structures are written as SMILES.

For `Oc1ccccc1CNc1ccc2ncnc(Nc3cccc(Br)c3)c2c1`, the IC50 (as a rule, the midpoint of a concentration-inhibition curve) came out at 1.87 µM in test [1], 3.22 µM in test [2] and 1.26 µM in test [3].

Turning to `Fc1ccc(CNc2ccc3ncnc(Nc4cccc(Cl)c4)c3c2)cc1`, the IC50 in test [1] was determined as 2.95 µM; in test [3], 2.69 µM.

Consider `COc1ccc(CNc2ccc3ncnc(Nc4cccc(Br)c4)c3c2)cc1`, for which the IC50 came to 10.4 µM in test [1] and 5.43 µM in test [3].

Take `COc1ccc(CNc2ccc3ncnc(Nc4cccc(Cl)c4)c3c2)cc1`: the IC50 in test [1] worked out at 8.43 µM; in test [3], 5.26 µM.

`Clc1cccc(Nc2ncnc3ccc(NCc4ccc(Br)cc4)cc23)c1`: the IC50 was found to be 4.01 µM in test [1], 5.67 µM in test [2] and 3.81 µM in test [3].

Take `Clc1cccc(Nc2ncnc3ccc(NCc4ccccc4Br)cc23)c1`: the IC50 in test [1] was found to be 5.83 µM; in test [3], 4.17 µM.

For the compound `Brc1ccc(CNc2ccc3ncnc(Nc4cccc(Br)c4)c3c2)cc1`, the IC50 in test [1] worked out at 2.21 µM; in test [2], 3.13 µM; in test [3], 1.41 µM.

Regarding `COc1ccccc1CNc1ccc2ncnc(Nc3cccc(Br)c3)c2c1`, the IC50 in test [1] came out at 12.5 µM; in test [2], 11.2 µM; in test [3] it was 8.82 µM.

With `Fc1ccc(CNc2ccc3ncnc(Nc4cccc(Br)c4)c3c2)cc1`, the IC50 in test [1] was determined as 2.09 µM; in test [3] it was 1.77 µM.

Consider `COc1ccccc1CNc1ccc2ncnc(Nc3cccc(Cl)c3)c2c1`, for which the IC50 in test [1] was determined as 14.8 µM; in test [2], 13.9 µM; in test [3], 9.85 µM.

In the case of `Oc1ccc(CNc2ccc3ncnc(Nc4cccc(Cl)c4)c3c2)cc1`, the IC50 in test [1] was 1.58 µM; in test [2], 1.87 µM; in test [3], 1.52 µM.

With `Brc1cccc(Nc2ncnc3ccc(NCc4ccccc4Br)cc23)c1`, the half-maximal inhibitory concentration (IC50) in test [1] stood at 4.38 µM; in test [3], 2.76 µM.

Take `Oc1ccccc1CNc1ccc2ncnc(Nc3cccc(Cl)c3)c2c1`: the IC50 in test [1] was 3.18 µM; in test [2], 3.54 µM; in test [3], 2.08 µM.

Turning to `Clc1ccccc1CNc1ccc2ncnc(Nc3cccc(Br)c3)c2c1`, the results for the IC50 in test [1] and in test [3] were 3.74 µM and 1.82 µM, respectively.

On to `Clc1ccc(CNc2ccc3ncnc(Nc4cccc(Br)c4)c3c2)cc1`, for which the IC50 in test [1] is 1.82 µM; in test [2], 1.64 µM; in test [3], 0.92 µM.

With `Clc1ccc(CNc2ccc3ncnc(Nc4cccc(Cl)c4)c3c2)cc1`, the half-maximal inhibitory concentration (IC50) in test [1] came out at 2.67 µM; in test [2], 4.41 µM; in test [3] it was 1.78 µM.

`C#Cc1cccc(Nc2ncnc3cc(OCCOC)c(OCCOC)cc23)c1` [ERLOTINIB] registered an IC50 in test [1] of 0.02 µM.

For the compound `Oc1ccc(CNc2ccc3ncnc(Nc4cccc(Br)c4)c3c2)cc1`, the Activity entry in test [4] was “Dose-dependent effect”; in test [5] it was 20.8%; in test [6], 54.2%. Further, the IC50 is 0.59 µM in test [1] and 0.28 µM in test [3].

Take `Clc1cccc(Nc2ncnc3ccc(NCc4ccccc4Cl)cc23)c1`: the 50% inhibitory concentration (IC50) in test [1] worked out at 7.12 µM; in test [3], 5.33 µM.

These data come from ChEMBL document CHEMBL1926595, “Design and synthesis of 4,6-substituted-(diaphenylamino)quinazolines as potent EGFR inhibitors with antitumor activity” (Bioorg Med Chem, 2012).
